Laboratory results reported in ChEMBL document CHEMBL4270541, “Synthesis and antimicrobial evaluation of amino sugar-based naphthoquinones and isoquinoline-5,8-diones and their halogenated compounds” (Eur J Med Chem, 2018).
≈ marks a conversion by molar mass, not a printed value. Calls of active or inactive are those of the source. The calls are words filed in the database; no cut-off is given here.

Key:
Staphylococcus simulans [1] = assay: Antimicrobial activity against Staphylococcus simulans INCQS 00254 ATCC 27851 at 256 ug/ml after 24 hrs by microdilution assay; format: functional, organism-based
Staphylococcus aureus [2] = assay: Bactericidal activity against Staphylococcus aureus INCQS 00015 ATCC 25923 at 256 ug/ml incubated for 24 hrs followed by transfer of microbial suspension to agar plates and measured after 24 hrs post transfer by resazurin dye-based colorimetric analysis; format: functional, organism-based
Summary of the method: (§1)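 For MBC, 10 µL from each clear MIC well was plated on agar and incubated 24 h at 37°C. MBC is the minimum concentration inhibiting 99.9% of growth. […] Triplicate.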

Staphylococcus simulans [3] = assay: Antimicrobial activity against Staphylococcus simulans INCQS 00254 ATCC 27851 assessed as zone of inhibition at 5 mg/ml after 18 to 24 hrs by disc diffusion method; format: functional; conditions: read-out: IZ
Staphylococcus aureus [4] = assay: Antimicrobial activity against Staphylococcus aureus INCQS 00015 ATCC 25923 assessed as zone of inhibition at 5 mg/ml after 18 to 24 hrs by disc diffusion method; format: functional; conditions: read-out: IZ
Escherichia coli [5] = assay: Ratio of MBC99.9 to MIC for Escherichia coli INCQS 00033 ATCC 25922; format: functional, ATCC 25922 INCQS 00033
Summary of the method: (§2)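 MBC/MIC ratio from the 24 h, 37°C microdilution MIC and the agar-plating MBC (99.9% growth inhibition). A ratio ≤2 was classed as bactericidal and ≥4 as bacteriostatic.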

Pseudomonas aeruginosa [6] = assay: Antimicrobial activity against Pseudomonas aeruginosa INCQS 00099 ATCC 27853 assessed as zone of inhibition at 5 mg/ml after 18 to 24 hrs by disc diffusion method; format: functional; conditions: read-out: IZ
[7] = system: Staphylococcus epidermidis; assay: Antimicrobial activity against Staphylococcus epidermidis INCQS 00016 ATCC 12228 at 256 ug/ml after 24 hrs by microdilution assay; format: functional, organism-based; conditions: ATCC 12228 INCQS 00016
Escherichia coli [8] = assay: Antimicrobial activity against Escherichia coli INCQS 00033 ATCC 25922 assessed as zone of inhibition at 5 mg/ml after 18 to 24 hrs by disc diffusion method; format: functional; conditions: ATCC 25922 INCQS 00033, read-out: IZ
Klebsiella pneumoniae = assay: Antimicrobial activity against Klebsiella pneumoniae INCQS 00083 ATCC 4352 assessed as zone of inhibition at 5 mg/ml after 18 to 24 hrs by disc diffusion method; format: functional; conditions: read-out: IZ
Staphylococcus aureus [9] = assay: Antimicrobial activity against Staphylococcus aureus INCQS 00015 ATCC 25923 at 256 ug/ml after 24 hrs by microdilution assay; format: functional, organism-based
Staphylococcus simulans [10] = assay: Bactericidal activity against Staphylococcus simulans INCQS 00254 ATCC 27851 at 256 ug/ml incubated for 24 hrs followed by transfer of microbial suspension to agar plates and measured after 24 hrs post transfer by resazurin dye-based colorimetric analysis; format: functional, organism-based; summary of the method: as §1
Staphylococcus aureus [11] = assay: Antimicrobial activity against methicillin-resistant Staphylococcus aureus BMB9393 assessed as zone of inhibition at 5 mg/ml after 18 to 24 hrs by disc diffusion method; format: functional; conditions: read-out: IZ
Staphylococcus aureus [12] = assay: Antimicrobial activity against methicillin-resistant Staphylococcus aureus BMB9393 at 256 ug/ml after 24 hrs by microdilution assay; format: functional, organism-based
[13] = system: Staphylococcus epidermidis; assay: Bactericidal activity against Staphylococcus epidermidis INCQS 00016 ATCC 12228 at 256 ug/ml incubated for 24 hrs followed by transfer of microbial suspension to agar plates and measured after 24 hrs post transfer by resazurin dye-based colorimetric analysis; format: functional, organism-based; conditions: ATCC 12228 INCQS 00016; summary of the method: as §1
Enterococcus faecalis = assay: Antimicrobial activity against Enterococcus faecalis INCQS 00234 ATCC 29212 assessed as zone of inhibition at 5 mg/ml after 18 to 24 hrs by disc diffusion method; format: functional; conditions: ATCC 29212 INCQS 00234, read-out: IZ
Escherichia coli [14] = assay: Antimicrobial activity against Escherichia coli INCQS 00033 ATCC 25922 after 24 hrs by microdilution assay; format: functional; conditions: ATCC 25922 INCQS 00033, 24 h
[15] = Hemolytic activity against human erythrocytes assessed as hemolysis at 200 ug/ml after 3 hrs by spectrophotometric analysis relative to control; format: ADME, cell-based, Erythrocyte; conditions: read-out: Activity
Summary of the method: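 Erythrocytes collected in citrate tubes, washed three times with PBS pH 7.4 by centrifugation and resuspended in PBS. Incubated with compounds at 200 µg/mL for 3 h at 37°C. Released hemoglobin was read in the supernatant at 545 nm against 1% Triton X-100 (complete lysis) and 1% DMSO (negative control). Below 10% hemolysis was taken as hemocompatible. Three independent experiments.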

Pseudomonas aeruginosa [16] = assay: Antimicrobial activity against Pseudomonas aeruginosa INCQS 00099 ATCC 27853 after 24 hrs by microdilution assay; format: functional; conditions: INCQS 00099 ATCC 27853, 24 h
Escherichia coli [17] = assay: Bactericidal activity against Escherichia coli INCQS 00033 ATCC 25922 incubated for 24 hrs followed by transfer of microbial suspension to agar plates and measured after 24 hrs post transfer by resazurin dye-based colorimetric analysis; format: functional; conditions: ATCC 25922 INCQS 00033, 24 h, read-out: MBC99.9; summary of the method: as §1
Pseudomonas aeruginosa [18] = assay: Bactericidal activity against Pseudomonas aeruginosa INCQS 00099 ATCC 27853 incubated for 24 hrs followed by transfer of microbial suspension to agar plates and measured after 24 hrs post transfer by resazurin dye-based colorimetric analysis; format: functional; conditions: INCQS 00099 ATCC 27853, 24 h, read-out: MBC99.9; summary of the method: as §1
Proteus mirabilis = assay: Antimicrobial activity against Proteus mirabilis INCQS 00095 ATCC 15290 assessed as zone of inhibition at 5 mg/ml after 18 to 24 hrs by disc diffusion method; format: functional; conditions: read-out: IZ
Staphylococcus aureus [19] = assay: Bactericidal activity against methicillin-resistant Staphylococcus aureus BMB9393 at 256 ug/ml incubated for 24 hrs followed by transfer of microbial suspension to agar plates and measured after 24 hrs post transfer by resazurin dye-based colorimetric analysis; format: functional, organism-based
Summary of the method: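 From MIC wells with no visible growth, 10 µL is transferred to agar plates and incubated 24 h at 37°C. MBC is the minimum concentration inhibiting 99.9% of growth. […] Triplicate.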

[20] = system: Staphylococcus epidermidis; assay: Antimicrobial activity against Staphylococcus epidermidis INCQS 00016 ATCC 12228 assessed as zone of inhibition at 5 mg/ml after 18 to 24 hrs by disc diffusion method; format: functional; conditions: ATCC 12228 INCQS 00016, read-out: IZ
Pseudomonas aeruginosa [21] = assay: Ratio of MBC99.9 to MIC for Pseudomonas aeruginosa INCQS 00099 ATCC 27853; format: functional; summary of the method: as §2
[22] = system: Staphylococcus epidermidis; assay: Ratio of MBC99.9 to MIC for Staphylococcus epidermidis INCQS 00016 ATCC 12228; format: functional, ATCC 12228 INCQS 00016; summary of the method: as §2
[23] = system: Staphylococcus epidermidis; assay: Antimicrobial activity against Staphylococcus epidermidis INCQS 00016 ATCC 12228 after 24 hrs by microdilution assay; format: functional; conditions: ATCC 12228 INCQS 00016, 24 h
[24] = system: Staphylococcus epidermidis; assay: Bactericidal activity against Staphylococcus epidermidis INCQS 00016 ATCC 12228 incubated for 24 hrs followed by transfer of microbial suspension to agar plates and measured after 24 hrs post transfer by resazurin dye-based colorimetric analysis; format: functional; conditions: ATCC 12228 INCQS 00016, 24 h, read-out: MBC99.9; summary of the method: as §1

SMILES	Activity (Staphylococcus simulans [1])	Activity (Staphylococcus aureus [2])	zone of inhibition at 5000 µg/mL (Staphylococcus simulans [3]) [mm]	zone of inhibition at 5000 µg/mL (Staphylococcus aureus [4]) [mm]	Ratio (Escherichia coli [5])	zone of inhibition at 5000 µg/mL (Pseudomonas aeruginosa [6]) [mm]	zone of inhibition at 5000 µg/mL (Escherichia coli [8]) [mm]	zone of inhibition at 5000 µg/mL (Klebsiella pneumoniae) [mm]	Activity (Staphylococcus aureus [9])	Activity (Staphylococcus simulans [10])	zone of inhibition at 5000 µg/mL (Staphylococcus aureus [11]) [mm]	Activity (Staphylococcus aureus [12])	zone of inhibition at 5000 µg/mL (Enterococcus faecalis) [mm]	MIC (Escherichia coli [14]) [µg/mL]	hemolysis at 3 h, 200 ug/ml [15] [%]	MIC (Pseudomonas aeruginosa [16]) [µg/mL]	MBC (Escherichia coli [17]) [µg/mL]	MBC (Pseudomonas aeruginosa [18]) [µg/mL]	zone of inhibition at 5000 µg/mL (Proteus mirabilis) [mm]	Activity (Staphylococcus aureus [19])	other results
CO[C@@H]1O[C@H](CNC2=C(Cl)C(=O)c3ccccc3C2=O)[C@H]2OC(C)(C)O[C@@H]12	inactive	inactive	7	0	1	9	10	0	inactive	inactive	0	inactive	0	8 (≈ 20.3 µM)	< 10	32 (≈ 81.3 µM)	8 (≈ 20.3 µM)	32 (≈ 81.3 µM)	0	inactive	Activity [7]: inactive; Activity [13]: inactive; zone of inhibition at 5000 µg/mL [20]: 9 mm
COC(=O)c1c(C)nc(C)c2c1C(=O)C(Br)=C(NC[C@H]1O[C@@H](OC)[C@@H]3OC(C)(C)O[C@@H]31)C2=O	inactive	inactive	0	13	1	17	17	0	inactive	inactive	12	inactive	0	8 (≈ 15.2 µM)	< 10	8 (≈ 15.2 µM)	8 (≈ 15.2 µM)	8 (≈ 15.2 µM)	0	inactive	Activity [7]: inactive; Activity [13]: inactive; Ratio (Pseudomonas aeruginosa [21]): 1; zone of inhibition at 5000 µg/mL [20]: 11 mm
CC1(C)O[C@H]2O[C@H](CNC3=C(Cl)C(=O)c4ccccc4C3=O)[C@H](O)[C@H]2O1	inactive	inactive	13	14	1	21	17	0	inactive	inactive	0	inactive	0	4 (≈ 10.5 µM)	10.1 to 14.4	8 (≈ 21.1 µM)	4 (≈ 10.5 µM)	8 (≈ 21.1 µM)	0	inactive	Activity [7]: inactive; Activity [13]: inactive; Ratio (Pseudomonas aeruginosa [21]): 1; zone of inhibition at 5000 µg/mL [20]: 15 mm
CC1(C)O[C@H]2[C@@H](O1)[C@@H](CNC1=C(Cl)C(=O)c3ccccc3C1=O)O[C@@H]1OC(C)(C)O[C@@H]12	inactive	inactive	0	9	1	13	12	0	inactive	inactive	0	inactive	0	16 (≈ 35.6 µM)	< 10	32 (≈ 71.1 µM)	16 (≈ 35.6 µM)	32 (≈ 71.1 µM)	0	inactive	Activity [7]: inactive; Activity [13]: inactive; Ratio (Pseudomonas aeruginosa [21]): 1; zone of inhibition at 5000 µg/mL [20]: 8 mm
COC(=O)c1c(C)nc(C)c2c1C(=O)C(Br)=C(N)C2=O	inactive	inactive	17	23	1	28	30	0	inactive	inactive	22	inactive	0	8 (≈ 23.6 µM)	10.1 to 14.4	32 (≈ 94.4 µM)	8 (≈ 23.6 µM)	32 (≈ 94.4 µM)	0	inactive	Ratio [22]: 1; MIC [23]: 32 µg/mL (≈ 94.4 µM); MBC [24]: 32 µg/mL (≈ 94.4 µM); Ratio (Pseudomonas aeruginosa [21]): 1; zone of inhibition at 5000 µg/mL [20]: 22 mm
CO[C@@H]1O[C@H](CNC2=C(Br)C(=O)c3ccccc3C2=O)[C@H]2OC(C)(C)O[C@@H]12	inactive	inactive	8	8	1	13	16	0	inactive	inactive	0	inactive	0	32 (≈ 73 µM)	< 10	64 (≈ 146 µM)	32 (≈ 73 µM)	34 (≈ 77.6 µM)	0	inactive	Activity [7]: inactive; Activity [13]: inactive; Ratio (Pseudomonas aeruginosa [21]): 1; zone of inhibition at 5000 µg/mL [20]: 10 mm
CC1(C)O[C@H]2O[C@H](CNC3=C(Br)C(=O)c4ccccc4C3=O)[C@H](O)[C@H]2O1	inactive	inactive	9	8	1	16	12	0	inactive	inactive	0	inactive	0	16 (≈ 37.7 µM)	< 10	16 (≈ 37.7 µM)	16 (≈ 37.7 µM)	16 (≈ 37.7 µM)	0	inactive	Activity [7]: inactive; Activity [13]: inactive; Ratio (Pseudomonas aeruginosa [21]): 1; zone of inhibition at 5000 µg/mL [20]: 10 mm
